Converted amounts (≈) assume the structure as drawn.
Test system: Mus musculus
Test: Acute toxicity in AKR mouse up to 0.5 mmol/kg, ip
Format: organism-based
Settings: in vivo

Compound	Activity
O=C1N/C(=N\c2nccs2)S/C1=C\c1c(Cl)cccc1Cl	Non-toxic
O=C1N/C(=N\c2nccs2)S/C1=C\c1cccc(Cl)c1Cl	Non-toxic

Test system: Aspergillus niger
Test: Antifungal activity against Aspergillus niger ATCC 6275 after 72 hrs by serial dilution technique
Format: functional
Settings: ATCC 6275, 72 h
Procedure, shortened: (§1)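 Serial dilution in malt broth; compounds from 1 mg/ml stocks in 5% DMSO; 72 h at 28 °C. MIC is the lowest concentration with no visible growth under a binocular microscope. Run in duplicate, repeated three times.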

Compound	MIC
O=C1N/C(=N\c2nccs2)S/C1=C\c1c(Cl)cccc1Cl	56.2 µM (≈ 20 µg/mL)
O=C1N/C(=N\c2nccs2)S/C1=C\c1cccc(Cl)c1Cl	42.1 µM (≈ 15 µg/mL)

Test system: Aspergillus fumigatus
Test: Fungicidal activity against Aspergillus fumigatus after 72 hrs by serial subcultivation method
Format: functional
Settings: not given

Compound	MFC
O=C1N/C(=N\c2nccs2)S/C1=C\c1c(Cl)cccc1Cl	70.2 µM (≈ 25 µg/mL)
O=C1N/C(=N\c2nccs2)S/C1=C\c1cccc(Cl)c1Cl	70.2 µM (≈ 25 µg/mL)

Test system: Listeria monocytogenes
Test: Antibacterial activity against Listeria monocytogenes NCTC 7973 after 24 hr by microdilution test
Format: functional
Settings: NCTC 7973, 24 h
Procedure, shortened: (§2)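 Broth microdilution in LB medium, about 1.0×10^4 cfu per well; compounds from 1 mg/ml stocks in 5% DMSO. Incubated 24 h. MIC is the lowest concentration with no visible growth under a binocular microscope. Run in duplicate, repeated three times.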

Compound	MIC
O=C1N/C(=N\c2nccs2)S/C1=C\c1c(Cl)cccc1Cl	56.2 µM (≈ 20 µg/mL)
O=C1N/C(=N\c2nccs2)S/C1=C\c1cccc(Cl)c1Cl	70.2 µM (≈ 25 µg/mL)

Test system: Aspergillus niger
Test: Fungicidal activity against Aspergillus niger ATCC 6275 after 72 hrs by serial subcultivation method
Format: functional
Settings: ATCC 6275, 72 h

Compound	MFC
O=C1N/C(=N\c2nccs2)S/C1=C\c1c(Cl)cccc1Cl	70.2 µM (≈ 25 µg/mL)
O=C1N/C(=N\c2nccs2)S/C1=C\c1cccc(Cl)c1Cl	56.2 µM (≈ 20 µg/mL)

Target: T1, Prostaglandin G/H synthase 1 (Ovis aries) (UniProt P05979)
T1 sequence (whole entry): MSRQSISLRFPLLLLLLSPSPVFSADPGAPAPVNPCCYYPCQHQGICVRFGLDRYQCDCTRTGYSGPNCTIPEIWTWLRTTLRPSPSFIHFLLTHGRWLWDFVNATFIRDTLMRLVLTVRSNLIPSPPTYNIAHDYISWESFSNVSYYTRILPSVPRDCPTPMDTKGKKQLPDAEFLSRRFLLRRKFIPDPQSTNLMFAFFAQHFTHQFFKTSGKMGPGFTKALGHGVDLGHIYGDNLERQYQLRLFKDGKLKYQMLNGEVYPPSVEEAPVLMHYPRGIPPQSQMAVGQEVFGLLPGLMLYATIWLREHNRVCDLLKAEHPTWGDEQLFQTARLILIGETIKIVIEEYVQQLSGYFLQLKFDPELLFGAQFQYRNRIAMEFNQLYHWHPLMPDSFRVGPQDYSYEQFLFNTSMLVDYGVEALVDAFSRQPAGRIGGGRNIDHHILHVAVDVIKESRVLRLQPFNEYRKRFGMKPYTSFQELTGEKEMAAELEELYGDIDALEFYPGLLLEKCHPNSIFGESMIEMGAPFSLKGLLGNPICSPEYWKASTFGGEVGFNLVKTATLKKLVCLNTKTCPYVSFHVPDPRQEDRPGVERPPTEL
Test: (§3) Inhibition of ovine COX1 assessed as inhibition of PGF2a production by enzyme immunoassay
Design: concentration or dose not given beside the values
Settings: concentration not given here
Procedure, shortened: (§4)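 Ovine COX-1 from a commercial screening kit, tested with 0.1 µM arachidonic acid, which is below the saturating level. COX-derived PGH2 is reduced by SnCl2 to PGF2a, quantified by enzyme immunoassay with a broad prostaglandin antibody. At least triplicate.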

Compound	inhibition
O=C1N/C(=N\c2nccs2)S/C1=C\c1c(Cl)cccc1Cl	100%
O=C1N/C(=N\c2nccs2)S/C1=C\c1cccc(Cl)c1Cl	100%

Target: T2, Prostaglandin G/H synthase 1 (Ovis aries, UniProt P05979)
T2 sequence (P05979 whole entry): T1 sequence (whole entry)
Test: as §3
Settings: not given
Procedure, shortened: as §4

Compound	IC50
O=C1N/C(=N\c2nccs2)S/C1=C\c1c(Cl)cccc1Cl	78 µM
O=C1N/C(=N\c2nccs2)S/C1=C\c1cccc(Cl)c1Cl	10 µM

Test system: Aspergillus flavus
Test: Antifungal activity against Aspergillus flavus ATCC 9643 after 72 hrs by serial dilution technique
Format: functional
Settings: ATCC 9643, 72 h
Procedure, shortened: as §1

Compound	MIC
O=C1N/C(=N\c2nccs2)S/C1=C\c1c(Cl)cccc1Cl	56.2 µM (≈ 20 µg/mL)
O=C1N/C(=N\c2nccs2)S/C1=C\c1cccc(Cl)c1Cl	42.1 µM (≈ 15 µg/mL)

Test system: Trichoderma viride
Test: Fungicidal activity against Trichoderma viride IAM 5061 after 72 hrs by serial subcultivation method
Format: functional
Settings: IAM 5061, 72 h

Compound	MFC
O=C1N/C(=N\c2nccs2)S/C1=C\c1c(Cl)cccc1Cl	28.1 µM (≈ 10 µg/mL)
O=C1N/C(=N\c2nccs2)S/C1=C\c1cccc(Cl)c1Cl	56.2 µM (≈ 20 µg/mL)

Test system: Pseudomonas aeruginosa
Test: Bactericidal activity against Pseudomonas aeruginosa ATCC 27853 after 72 hrs by serial subcultivation method
Format: functional
Settings: ATCC 27853, 72 h

Compound	MBC
O=C1N/C(=N\c2nccs2)S/C1=C\c1c(Cl)cccc1Cl	28.1 µM (≈ 10 µg/mL)
O=C1N/C(=N\c2nccs2)S/C1=C\c1cccc(Cl)c1Cl	56.2 µM (≈ 20 µg/mL)

Test system: Bacillus cereus
Test: Bactericidal activity against Bacillus cereus clinical isolate after 72 hrs by serial subcultivation method
Format: functional
Settings: not given

Compound	MBC
O=C1N/C(=N\c2nccs2)S/C1=C\c1c(Cl)cccc1Cl	28.1 µM (≈ 10 µg/mL)
O=C1N/C(=N\c2nccs2)S/C1=C\c1cccc(Cl)c1Cl	70.2 µM (≈ 25 µg/mL)

Test system: Talaromyces funiculosus
Test: Fungicidal activity against Penicillium funiculosum ATCC 36839 after 72 hrs by serial subcultivation method
Format: functional
Settings: ATCC 36839, 72 h

Compound	MFC
O=C1N/C(=N\c2nccs2)S/C1=C\c1c(Cl)cccc1Cl	70.2 µM (≈ 25 µg/mL)
O=C1N/C(=N\c2nccs2)S/C1=C\c1cccc(Cl)c1Cl	56.2 µM (≈ 20 µg/mL)

Test system: Talaromyces funiculosus
Test: Antifungal activity against Penicillium funiculosum ATCC 36839 after 72 hrs by serial dilution technique
Format: functional
Settings: ATCC 36839, 72 h
Procedure, shortened: as §1

Compound	MIC
O=C1N/C(=N\c2nccs2)S/C1=C\c1c(Cl)cccc1Cl	28.1 µM (≈ 10 µg/mL)
O=C1N/C(=N\c2nccs2)S/C1=C\c1cccc(Cl)c1Cl	28.1 µM (≈ 10 µg/mL)

Test system: Trichoderma viride
Test: Antifungal activity against Trichoderma viride IAM 5061 after 72 hrs by serial dilution technique
Format: functional
Settings: IAM 5061, 72 h
Procedure, shortened: as §1

Compound	MIC
O=C1N/C(=N\c2nccs2)S/C1=C\c1c(Cl)cccc1Cl	21.1 µM (≈ 7.52 µg/mL)
O=C1N/C(=N\c2nccs2)S/C1=C\c1cccc(Cl)c1Cl	28.1 µM (≈ 10 µg/mL)

Test system: Aspergillus fumigatus
Test: Antifungal activity against Aspergillus fumigatus after 72 hrs by serial dilution technique
Format: functional
Settings: not given
Procedure, shortened: as §1

Compound	MIC
O=C1N/C(=N\c2nccs2)S/C1=C\c1c(Cl)cccc1Cl	56.2 µM (≈ 20 µg/mL)
O=C1N/C(=N\c2nccs2)S/C1=C\c1cccc(Cl)c1Cl	56.2 µM (≈ 20 µg/mL)

Test system: Glycine max
Test: (§5) Inhibition of soybean lipoxygenase assessed as inhibition of sodium linolate conversion to 13-hydroperoxylinoleic acid after 4 mins by spectrophotometry
Settings: not given

Compound	inhibition
O=C1N/C(=N\c2nccs2)S/C1=C\c1c(Cl)cccc1Cl	43%
O=C1N/C(=N\c2nccs2)S/C1=C\c1cccc(Cl)c1Cl	41%

Target: not listed separately
Test: as §5
Design: species or system Glycine max
Settings: read-out: IC50

Compound	IC50
O=C1N/C(=N\c2nccs2)S/C1=C\c1c(Cl)cccc1Cl	137 µM
O=C1N/C(=N\c2nccs2)S/C1=C\c1cccc(Cl)c1Cl	143 µM

Test system: Bacillus cereus
Test: Antibacterial activity against Bacillus cereus clinical isolate after 24 hr by microdilution test
Format: functional
Settings: not given
Procedure, shortened: as §2

Compound	MIC
O=C1N/C(=N\c2nccs2)S/C1=C\c1c(Cl)cccc1Cl	21.1 µM (≈ 7.52 µg/mL)
O=C1N/C(=N\c2nccs2)S/C1=C\c1cccc(Cl)c1Cl	56.2 µM (≈ 20 µg/mL)

Test system: Penicillium ochrochloron
Test: Antifungal activity against Penicillium ochrochloron ATCC 9112 after 72 hrs by serial dilution technique
Format: functional
Settings: ATCC 9112, 72 h
Procedure, shortened: as §1

Compound	MIC
O=C1N/C(=N\c2nccs2)S/C1=C\c1c(Cl)cccc1Cl	28.1 µM (≈ 10 µg/mL)
O=C1N/C(=N\c2nccs2)S/C1=C\c1cccc(Cl)c1Cl	42.1 µM (≈ 15 µg/mL)

Test system: Micrococcus flavus
Test: Bactericidal activity against Micrococcus flavus ATCC 10240 after 72 hrs by serial subcultivation method
Format: functional
Settings: ATCC 10240, 72 h

Compound	MBC
O=C1N/C(=N\c2nccs2)S/C1=C\c1c(Cl)cccc1Cl	84.2 µM (≈ 30 µg/mL)
O=C1N/C(=N\c2nccs2)S/C1=C\c1cccc(Cl)c1Cl	84.2 µM (≈ 30 µg/mL)

Test system: Staphylococcus aureus
Test: Antibacterial activity against Staphylococcus aureus ATCC 6538 after 24 hr by microdilution test
Format: functional
Settings: ATCC 6538, 24 h
Procedure, shortened: as §2

Compound	MIC
O=C1N/C(=N\c2nccs2)S/C1=C\c1c(Cl)cccc1Cl	28.1 µM (≈ 10 µg/mL)
O=C1N/C(=N\c2nccs2)S/C1=C\c1cccc(Cl)c1Cl	70.2 µM (≈ 25 µg/mL)

Test system: Pseudomonas aeruginosa
Test: Antibacterial activity against Pseudomonas aeruginosa ATCC 27853 after 24 hr by microdilution test
Format: functional
Settings: ATCC 27853, 24 h
Procedure, shortened: as §2

Compound	MIC
O=C1N/C(=N\c2nccs2)S/C1=C\c1c(Cl)cccc1Cl	21.1 µM (≈ 7.52 µg/mL)
O=C1N/C(=N\c2nccs2)S/C1=C\c1cccc(Cl)c1Cl	28.1 µM (≈ 10 µg/mL)

Test system: Penicillium ochrochloron
Test: Fungicidal activity against Penicillium ochrochloron ATCC 9112 after 72 hrs by serial subcultivation method
Format: functional
Settings: ATCC 9112, 72 h

Compound	MFC
O=C1N/C(=N\c2nccs2)S/C1=C\c1c(Cl)cccc1Cl	56.2 µM (≈ 20 µg/mL)
O=C1N/C(=N\c2nccs2)S/C1=C\c1cccc(Cl)c1Cl	56.2 µM (≈ 20 µg/mL)

Test system: Micrococcus flavus
Test: Antibacterial activity against Micrococcus flavus ATCC 10240 after 24 hr by microdilution test
Format: functional
Settings: ATCC 10240, 24 h
Procedure, shortened: as §2

Compound	MIC
O=C1N/C(=N\c2nccs2)S/C1=C\c1c(Cl)cccc1Cl	56.2 µM (≈ 20 µg/mL)
O=C1N/C(=N\c2nccs2)S/C1=C\c1cccc(Cl)c1Cl	56.2 µM (≈ 20 µg/mL)

Test system: Escherichia coli
Test: Antibacterial activity against Escherichia coli ATCC 35210 after 24 hr by microdilution test
Format: functional
Settings: ATCC 35210, 24 h
Procedure, shortened: as §2

Compound	MIC
O=C1N/C(=N\c2nccs2)S/C1=C\c1c(Cl)cccc1Cl	28.1 µM (≈ 10 µg/mL)
O=C1N/C(=N\c2nccs2)S/C1=C\c1cccc(Cl)c1Cl	56.2 µM (≈ 20 µg/mL)

Test system: Listeria monocytogenes
Test: Bactericidal activity against Listeria monocytogenes NCTC 7973 after 72 hrs by serial subcultivation method
Format: functional
Settings: NCTC 7973, 72 h

Compound	MBC
O=C1N/C(=N\c2nccs2)S/C1=C\c1c(Cl)cccc1Cl	84.2 µM (≈ 30 µg/mL)
O=C1N/C(=N\c2nccs2)S/C1=C\c1cccc(Cl)c1Cl	84.2 µM (≈ 30 µg/mL)

Test system: Aspergillus flavus
Test: Fungicidal activity against Aspergillus flavus ATCC 9643 after 72 hrs by serial subcultivation method
Format: functional
Settings: ATCC 9643, 72 h

Compound	MFC
O=C1N/C(=N\c2nccs2)S/C1=C\c1c(Cl)cccc1Cl	70.2 µM (≈ 25 µg/mL)
O=C1N/C(=N\c2nccs2)S/C1=C\c1cccc(Cl)c1Cl	56.2 µM (≈ 20 µg/mL)

Test system: Staphylococcus aureus
Test: Bactericidal activity against Staphylococcus aureus ATCC 6538 after 72 hrs by serial subcultivation method
Format: functional
Settings: ATCC 6538, 72 h

Compound	MBC
O=C1N/C(=N\c2nccs2)S/C1=C\c1c(Cl)cccc1Cl	56.2 µM (≈ 20 µg/mL)
O=C1N/C(=N\c2nccs2)S/C1=C\c1cccc(Cl)c1Cl	84.2 µM (≈ 30 µg/mL)

Test system: Mus musculus
Test: Antiinflammatory activity in AKR mouse assessed as inhibition of carrageenan-induced paw edema at 0.01 mmol/kg, ip measured after 3.5 hrs of carrageenan-challenge
Format: functional
Settings: not given
Procedure, shortened: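 AKR mice of both sexes (pregnant females excluded), 6-10 per group, fasted during the experiment. Edema induced by intradermal 0.05 mL of 2% carrageenin into the right hind paw. Compound given at 0.01 mmol/kg ip, suspended in water with Tween-80, at the same time as carrageenin.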

Compound	inhibition in vivo at 10 µmol/kg
O=C1N/C(=N\c2nccs2)S/C1=C\c1c(Cl)cccc1Cl	58.5%
O=C1N/C(=N\c2nccs2)S/C1=C\c1cccc(Cl)c1Cl	45%

Test system: Escherichia coli
Test: Bactericidal activity against Escherichia coli ATCC 35210 after 72 hrs by serial subcultivation method
Format: functional
Settings: ATCC 35210, 72 h

Compound	MBC
O=C1N/C(=N\c2nccs2)S/C1=C\c1c(Cl)cccc1Cl	56.2 µM (≈ 20 µg/mL)
O=C1N/C(=N\c2nccs2)S/C1=C\c1cccc(Cl)c1Cl	70.2 µM (≈ 25 µg/mL)

— ChEMBL document CHEMBL2311431, “Synthesis and biological evaluation of some 5-arylidene-2-(1,3-thiazol-2-ylimino)-1,3-thiazolidin-4-ones as dual anti-inflammatory/antimicrobial agents” (Bioorg Med Chem, 2013)
